# What was measured:
# Assay type in all cases: functional
# [1] = system: SK-MEL-2; assay: Cytotoxicity against human SK-MEL-2 cells assessed as cell growth at 100 nM after 48 hrs by sulforhodamine B assay; settings: SK-MEL-2, 48 h, read-out: Activity
# [2] = system: OVCAR-4; assay: Cytotoxicity against human OVCAR4 cells assessed as cell growth at 100 nM after 48 hrs by sulforhodamine B assay; settings: OVCAR-4, 48 h, read-out: Activity
# [3] = system: OVCAR-5; assay: Cytotoxicity against human OVCAR5 cells assessed as cell growth at 100 nM after 48 hrs by sulforhodamine B assay; settings: OVCAR-5, 48 h, read-out: Activity
# [4] = system: SNB-75; assay: Cytotoxicity against human SNB75 cells assessed as cell growth at 10 uM; settings: read-out: Activity
# In short: (§1)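 NCI-60 screen: cells grown in RPMI 1640 with 5% FBS and 2 mM L-glutamine, plated at 5000–40,000 cells/well according to doubling time, and preincubated 24 h at 37 °C, 5% CO2. The single 10 µM dose (DMSO stock) was added, then incubated 48 h. Cells were TCA-fixed and stained with 0.4% SRB, read at 515 nm, and growth % calculated against time-zero and control plates.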
# [5] = system: U-251; assay: Cytotoxicity against human U251 cells assessed as cell growth at 10 uM; settings: read-out: Activity; in short: as §1
# [6] = system: NCI/ADR-RES; assay: Cytotoxicity against human NCI/ADR-RES cells assessed as cell growth at 10 uM; settings: read-out: Activity; in short: as §1
# [7] = system: A498; assay: Cytotoxicity against human A498 cells assessed as cell growth at 10 uM; settings: read-out: Activity
# In short: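 Single-dose NCI-60 screen at 10 µM. Cells were grown in RPMI 1640 with 5% FBS and 2 mM L-glutamine, then treated for 48 h at 37 °C. Protein was measured by SRB staining with absorbance at 515 nm. Percentage growth was recorded, and inhibition percentage was calculated as 100 minus growth percentage.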
# [8] = system: TK-10; assay: Cytotoxicity against human TK10 cells assessed as cell growth at 10 uM; settings: read-out: Activity; in short: as §1
# [9] = system: PC-3; assay: Cytotoxicity against human PC3 cells assessed as cell growth at 10 uM; settings: read-out: Activity; in short: as §1
# [10] = system: MCF7; assay: Cytotoxicity against human MCF7 cells assessed as cell growth at 10 uM; settings: read-out: Activity; in short: as §1
# [11] = system: A549; assay: Cytotoxicity against human A549 cells assessed as cell growth at 0.001 uM after 48 hrs by sulforhodamine B assay; settings: A549, 48 h, read-out: Activity
# In short: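 NCI-60 five-dose screen. Cells were grown in RPMI 1640 with 5% FBS and 2 mM L-glutamine, plated at 5000–40,000 cells/well and preincubated for 24 h. Time-zero plates were TCA-fixed. DMSO-solubilized drug was added at five concentrations (10-fold or ½-log serial dilutions) for 48 h at 37 °C, 5% CO2. Cells were TCA-fixed, stained with 0.4% SRB and read at 515 nm. Percent growth used time-zero, control and test absorbances.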
# [12] = system: KM12; assay: Cytotoxicity against human KM12 cells assessed as cell growth at 1 uM after 48 hrs by sulforhodamine B assay; settings: KM12, 48 h, read-out: Activity
# [13] = system: SF-539; assay: Cytotoxicity against human SF539 cells assessed as cell growth at 1 uM after 48 hrs by sulforhodamine B assay; settings: SF-539, 48 h, read-out: Activity
# [14] = Cytotoxicity against human RPMI8266 cells assessed as cell growth at 0.01 uM after 48 hrs by sulforhodamine B assay; settings: read-out: Activity
# [15] = system: HOP-62; assay: Cytotoxicity against human HOP62 cells assessed as cell growth at 0.01 uM after 48 hrs by sulforhodamine B assay; settings: HOP-62, 48 h, read-out: Activity
# [16] = system: LOX IMVI; assay: Cytotoxicity against human LOXIMVI cells assessed as cell growth at 0.01 uM after 48 hrs by sulforhodamine B assay; settings: read-out: Activity
# [17] = system: UACC-62; assay: Cytotoxicity against human UACC62 cells assessed as cell growth at 0.001 uM after 48 hrs by sulforhodamine B assay; settings: UACC-62, 48 h, read-out: Activity
# [18] = system: IGROV-1; assay: Cytotoxicity against human IGROV1 cells assessed as cell growth at 0.001 uM after 48 hrs by sulforhodamine B assay; settings: IGROV-1, 48 h, read-out: Activity
# [19] = system: UO-31; assay: Cytotoxicity against human UO31 cells assessed as cell growth at 0.001 uM after 48 hrs by sulforhodamine B assay; settings: UO-31, 48 h, read-out: Activity
# [20] = system: PC-3; assay: Cytotoxicity against human PC3 cells assessed as cell growth at 0.001 uM after 48 hrs by sulforhodamine B assay; settings: PC-3, 48 h, read-out: Activity
# [21] = system: HOP-92; assay: Growth inhibition of human HOP92 cells after 48 hrs by sulforhodamine B assay; settings: HOP-92, 48 h; for CC50: read-out: LC50 (the source's name)
# In short: (§2)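 NCI 60-cell screen, five-dose mode. Cells grown in RPMI 1640 with 5% FBS and 2 mM L-glutamine and plated at 5000-40,000 cells/well according to doubling time. After 24 h preincubation, a Tz plate was TCA-fixed. Five concentrations (10-fold or 1/2 log dilutions) were applied for 48 h at 37 °C. SRB staining read at 515 nm. IC50 taken from [(Ti-Tz)/(C-Tz)]×100 = 50.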
# [22] = system: UACC-257; assay: Growth inhibition of human UACC257 cells after 48 hrs by sulforhodamine B assay; settings: UACC-257, 48 h; for CC50: read-out: LC50 (the source's name); in short: as §2
# [23] = system: HL-60(TB); assay: Cytotoxicity against human HL-60(TB) cells assessed as cell growth at 10 uM; settings: read-out: Activity
# In short: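 NCI 60-cell panel screen at a single concentration of 10 µM. Cells are grown in RPMI 1640 with 5% FBS and 2 mM L-glutamine and read by SRB protein staining at 515 nm. Percent growth is measured relative to time-zero and untreated controls; inhibition % is 100 minus growth %.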
# [24] = system: UACC-62; assay: Cytotoxicity against human UACC62 cells assessed as cell growth at 1 uM after 48 hrs by sulforhodamine B assay; settings: UACC-62, 48 h, read-out: Activity
# [25] = system: NCI-H226; assay: Cytotoxicity against human NCI-H226 cells assessed as cell growth at 10 uM; settings: read-out: Activity; in short: as §1
# [26] = system: NCI-H322M; assay: Cytotoxicity against human NCI-H322M cells assessed as cell growth at 10 uM; settings: read-out: Activity; in short: as §1
# [27] = system: MOLT-4; assay: Cytotoxicity against human MOLT4 cells assessed as cell growth at 10 uM after 48 hrs by sulforhodamine B assay; settings: MOLT-4, 48 h, read-out: Activity
# [28] = system: NCI-H23; assay: Cytotoxicity against human NCI-H23 cells assessed as cell growth at 10 uM after 48 hrs by sulforhodamine B assay; settings: NCI-H23, 48 h, read-out: Activity
# [29] = system: SK-MEL-2; assay: Cytotoxicity against human SK-MEL-2 cells assessed as cell growth at 10 uM after 48 hrs by sulforhodamine B assay; settings: SK-MEL-2, 48 h, read-out: Activity
# [30] = system: OVCAR-4; assay: Cytotoxicity against human OVCAR4 cells assessed as cell growth at 10 uM after 48 hrs by sulforhodamine B assay; settings: OVCAR-4, 48 h, read-out: Activity
# [31] = system: DU-145; assay: Cytotoxicity against human DU145 cells assessed as cell growth at 10 uM after 48 hrs by sulforhodamine B assay; settings: DU-145, 48 h, read-out: Activity
Structure (SMILES),growth at 0.1 µM [1],growth at 0.1 µM [2],growth at 0.1 µM [3],growth at 10 µM [4],growth at 10 µM [5],growth at 10 µM [6],growth at 10 µM [7],growth at 10 µM [8],growth at 10 µM [9],growth at 10 µM [10],growth at 0.001 µM [11],growth at 1 µM [12],growth at 1 µM [13],growth at 0.01 µM [14],growth at 0.01 µM [15],growth at 0.01 µM [16],growth at 0.001 µM [17],growth at 0.001 µM [18],growth at 0.001 µM [19],growth at 0.001 µM [20],further results
COc1cc(C)cc(-c2c(-c3ccnc(-c4ccc(N(C)C)cc4)c3)cnn2CC#N)c1,14%,33%,53%,-21.1%,11.2%,-15.4%,21.3%,36.6%,27.6%,2.45%,95%,-43%,1%,78%,62%,39%,96%,95%,83%,101%,GI50 [21]: < 0.01 µM; TGI [21]: 0.0553 µM; CC50 [21]: > 100 µM; GI50 [22]: 0.0359 µM; TGI [22]: > 100 µM; CC50 [22]: > 100 µM; growth at 10 µM [23]: -5.87%; growth at 1 µM [24]: 18%; growth at 10 µM [25]: 39.8%; growth at 10 µM [26]: 58.9%; growth at 10 µM [27]: 1%; growth at 10 µM [28]: 17%; growth at 10 µM [29]: 10%; growth at 10 µM [30]: 25%; growth at 10 µM [31]: -48%
COc1cc(C)cc(-c2nn(CC#N)cc2-c2ccc(-c3cccc(C(C)=O)c3)nc2)c1,88%,92%,68%,-23.9%,11.8%,-25.8%,19.7%,27.3%,31.5%,8.74%,97%,4%,-39%,93%,83%,96%,94%,106%,86%,94%,GI50 [21]: 2.63 µM; TGI [21]: 9.09 µM; CC50 [21]: > 100 µM; GI50 [22]: 3.61 µM; TGI [22]: > 100 µM; CC50 [22]: > 100 µM; growth at 10 µM [23]: 8.33%; growth at 1 µM [24]: 38%; growth at 10 µM [25]: 47.8%; growth at 10 µM [26]: 64.8%; growth at 10 µM [27]: 14%; growth at 10 µM [28]: -1%; growth at 10 µM [29]: -14%; growth at 10 µM [30]: 10%; growth at 10 µM [31]: -48%
Cc1cc(O)cc(-c2nn(CC#N)cc2-c2ccnc(-c3ccc(N(C)C)cc3)c2)c1,112%,101%,97%,-12.8%,17.1%,6.33%,51.1%,52.5%,40.4%,14.9%,104%,-9%,-34%,99%,89%,104%,90%,107%,89%,105%,GI50 [21]: 3.03 µM; TGI [21]: 46.8 µM; CC50 [21]: > 100 µM; GI50 [22]: 4.35 µM; TGI [22]: 35.6 µM; CC50 [22]: > 100 µM; growth at 10 µM [23]: 7.44%; growth at 1 µM [24]: 10%; growth at 10 µM [25]: 35.8%; growth at 10 µM [26]: 94.1%; growth at 10 µM [27]: -6%; growth at 10 µM [28]: -37%; growth at 10 µM [29]: -46%; growth at 10 µM [30]: 9%; growth at 10 µM [31]: -66%
Cc1cc(O)cc(-c2nn(CC#N)cc2-c2ccnc(-c3ccc(Oc4ccccc4)cc3)c2)c1,101%,106%,82%,40%,47.5%,37.9%,93.9%,47.2%,66.4%,18.4%,96%,-39%,13%,100%,108%,101%,92%,98%,91%,98%,GI50 [21]: 1.59 µM; TGI [21]: 5.24 µM; CC50 [21]: 39.5 µM; GI50 [22]: 2.38 µM; TGI [22]: 8.38 µM; CC50 [22]: 31.7 µM; growth at 10 µM [23]: 44.3%; growth at 1 µM [24]: 33%; growth at 10 µM [25]: 70.3%; growth at 10 µM [26]: 80.7%; growth at 10 µM [27]: -21%; growth at 10 µM [28]: -75%; growth at 10 µM [29]: -81%; growth at 10 µM [30]: -83%; growth at 10 µM [31]: -100%
COc1cc(C)cc(-c2nn(CC#N)cc2-c2ccnc(-c3ccc(N(C)C)cc3)c2)c1,50%,33%,79%,-25.5%,-9.99%,-28%,4.2%,34.7%,31.6%,10.1%,97%,-37%,-35%,110%,99%,105%,91%,103%,90%,97%,GI50 [21]: 0.557 µM; TGI [21]: 26.6 µM; CC50 [21]: > 100 µM; GI50 [22]: 0.448 µM; TGI [22]: > 100 µM; CC50 [22]: > 100 µM; growth at 10 µM [23]: 1.48%; growth at 1 µM [24]: 12%; growth at 10 µM [25]: 24.9%; growth at 10 µM [26]: 41.1%; growth at 10 µM [27]: 1%; growth at 10 µM [28]: 5%; growth at 10 µM [29]: -12%; growth at 10 µM [30]: 15%; growth at 10 µM [31]: -48%

# — ChEMBL document CHEMBL1165950, “Design and synthesis of new potent anticancer pyrazoles with high FLT3 kinase inhibitory selectivity” (Bioorg Med Chem, 2010)
